Laboratory results reported in ChEMBL document CHEMBL3352477 (ACS Med Chem Lett, 2015).

Key:
[1] = target: Mitogen-activated protein kinase 10 (Homo sapiens, UniProt P53779); assay: Inhibition of human wild type JNK3 using biotinylated ATF2 substrate assessed as phosphorylation at thr53 on ATF2 by fluorescent plate reader
[2] = target: Serine/threonine-protein kinase/endoribonuclease IRE1 (Homo sapiens, UniProt O75460); assay: Inhibition of human IRE1alpha using 5'[6FAM]-GAGUCCGCAGCACUC-[BHQ1]3' substrate by biochemical fluorescence quenching assay
Method in brief: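 RNase activity of autophosphorylated IRE1α, read as cleavage of an XBP1 stem-loop RNA substrate. This format picks up inhibitors acting at either the kinase or the RNase domain.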

[3] = Inhibition of aurora (unknown origin) assessed as phosphorylation of histone H3; set-up: species or system Homo sapiens
HT-1080 = assay: Inhibition of human XBP1 splicing in human HT1080-CMV-XBP1-Luciferase cells assessed as luciferase signal by Promega Bright-Glo luciferase assay; format: functional
Method in brief: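 HT1080 cells carried an XBP1–luciferase fusion that is in frame and expressed only from the spliced XBP1 transcript. Thapsigargin induced the UPR and activated IRE1α to drive splicing. The luciferase signal was quantified as the measure of cellular XBP1 splicing.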

Mitogen-activated protein kinase 10, sequence (P53779 whole entry): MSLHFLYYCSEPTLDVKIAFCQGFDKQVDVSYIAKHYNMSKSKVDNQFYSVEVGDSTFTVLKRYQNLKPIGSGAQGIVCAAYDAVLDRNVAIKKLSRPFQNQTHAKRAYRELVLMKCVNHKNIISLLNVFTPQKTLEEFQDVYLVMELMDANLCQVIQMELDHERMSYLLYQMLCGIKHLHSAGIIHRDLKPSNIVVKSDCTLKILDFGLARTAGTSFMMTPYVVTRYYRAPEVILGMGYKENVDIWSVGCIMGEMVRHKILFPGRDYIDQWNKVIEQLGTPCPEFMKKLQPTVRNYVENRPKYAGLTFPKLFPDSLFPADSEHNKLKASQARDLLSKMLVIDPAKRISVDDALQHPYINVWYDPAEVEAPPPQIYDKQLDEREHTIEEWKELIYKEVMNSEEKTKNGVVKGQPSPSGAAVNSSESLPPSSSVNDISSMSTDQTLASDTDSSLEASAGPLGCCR
Serine/threonine-protein kinase/endoribonuclease IRE1, sequence (O75460 whole entry, the tested form may be a part): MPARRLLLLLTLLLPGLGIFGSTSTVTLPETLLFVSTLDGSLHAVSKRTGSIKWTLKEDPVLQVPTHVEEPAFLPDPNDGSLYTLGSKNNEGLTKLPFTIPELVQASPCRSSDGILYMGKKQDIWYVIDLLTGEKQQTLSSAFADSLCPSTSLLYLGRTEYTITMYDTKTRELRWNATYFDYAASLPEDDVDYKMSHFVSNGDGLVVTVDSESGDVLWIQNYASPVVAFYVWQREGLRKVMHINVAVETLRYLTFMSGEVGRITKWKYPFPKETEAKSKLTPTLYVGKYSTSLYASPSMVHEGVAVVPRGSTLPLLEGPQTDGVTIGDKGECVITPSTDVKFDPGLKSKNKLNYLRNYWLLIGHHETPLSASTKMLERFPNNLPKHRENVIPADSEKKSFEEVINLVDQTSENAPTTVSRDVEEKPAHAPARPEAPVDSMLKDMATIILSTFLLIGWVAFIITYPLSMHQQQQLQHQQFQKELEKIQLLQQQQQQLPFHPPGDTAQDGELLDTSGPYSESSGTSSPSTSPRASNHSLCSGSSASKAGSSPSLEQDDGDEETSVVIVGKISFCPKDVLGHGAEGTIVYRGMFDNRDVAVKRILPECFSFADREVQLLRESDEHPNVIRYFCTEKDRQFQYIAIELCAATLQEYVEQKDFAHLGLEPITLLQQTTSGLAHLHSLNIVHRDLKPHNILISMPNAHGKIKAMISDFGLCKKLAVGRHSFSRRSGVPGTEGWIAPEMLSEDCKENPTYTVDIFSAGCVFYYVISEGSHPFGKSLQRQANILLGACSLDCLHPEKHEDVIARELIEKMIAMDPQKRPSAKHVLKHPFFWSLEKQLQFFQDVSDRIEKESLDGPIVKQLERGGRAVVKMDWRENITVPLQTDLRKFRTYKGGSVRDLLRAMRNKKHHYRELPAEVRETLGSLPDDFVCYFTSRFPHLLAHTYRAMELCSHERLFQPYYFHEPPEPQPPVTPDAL

SMILES | IC50 [1] [nM] | IC50 [2] [nM] | IC50 [3] [nM] | IC50 (HT-1080) [nM]
CN(C)CCNc1nccc(-c2cccnc2Oc2ccc(Nc3nc4ccccc4[nH]3)c3ccccc23)n1 | 350 | 71 | 16000 | 270
Cc1cc(Nc2nc3ccccc3[nH]2)c2ccccc2c1Oc1ncccc1-c1ccnc(NCCN(C)C)n1 | 710 | 14 | > 50000 | 200
CC(C)CCNc1nccc(-c2cccnc2Oc2ccc(Nc3nc4ccccc4[nH]3)c3ccccc23)n1 | 32 | > 99000 | – | 15000
OCCNc1nccc(-c2cccnc2Oc2ccc(Nc3nc4ccccc4[nH]3)c3ccccc23)n1 | 12 | 170 | – | 870
CN1CCCC(Nc2nccc(-c3cccnc3Oc3ccc(Nc4nc5ccccc5[nH]4)c4ccccc34)n2)C1 (centres undefined) | 5.5 | 29 | – | 310
c1cnc(Oc2ccc(Nc3nc4ccccc4[nH]3)c3ccccc23)c(-c2ccnc(N[C@@H]3CCCNC3)n2)c1 | 14 | 51 | – | 570
c1cnc(Oc2ccc(Nc3nc4ccccc4[nH]3)c3ccccc23)c(-c2ccnc(N[C@H]3CCCNC3)n2)c1 | 31 | 9.7 | – | 31
N[C@H]1CC[C@H](Nc2nccc(-c3cccnc3Oc3ccc(Nc4nc5ccccc5[nH]4)c4ccccc34)n2)CC1 | 1.9 | 11 | – | 33
N[C@H]1CC[C@@H](Nc2nccc(-c3cccnc3Oc3ccc(Nc4nc5ccccc5[nH]4)c4ccccc34)n2)CC1 | 7.5 | 43 | – | 340
Cc1cc(Nc2nc3ccccc3[nH]2)c2ccccc2c1Oc1ncccc1-c1ccnc(N[C@H]2CC[C@H](N)CC2)n1 | 1.9 | 6.4 | – | 33
Cc1cc(Nc2nc3ccccc3[nH]2)c2ccccc2c1Oc1ncccc1-c1ccnc(N[C@H]2CCCNC2)n1 | 20 | 5.1 | – | 13
Cc1cc(Nc2nc3ccccc3o2)c2ccccc2c1Oc1ncccc1-c1ccnc(N[C@H]2CC[C@H](N)CC2)n1 | 7 | 14 | – | 51
Cc1cc(NS(=O)(=O)c2ccccc2)c2ccccc2c1Oc1ncccc1-c1ccnc(N[C@H]2CC[C@H](N)CC2)n1 | 2200 | 45 | – | 590
COc1ccccc1S(=O)(=O)Nc1cc(C)c(Oc2ncccc2-c2ccnc(N[C@H]3CC[C@H](N)CC3)n2)c2ccccc12 | 1200 | 54 | – | 440
Cc1cc(NS(=O)(=O)c2ccccc2C#N)c2ccccc2c1Oc1ncccc1-c1ccnc(N[C@H]2CC[C@H](N)CC2)n1 | 400 | 12 | – | 62
Cc1cc(NS(=O)(=O)c2ccccc2Cl)c2ccccc2c1Oc1ncccc1-c1ccnc(N[C@H]2CC[C@H](N)CC2)n1 | 1600 | 14 | – | 42
Cc1ccc2c(NS(=O)(=O)c3ccccc3Cl)cccc2c1Oc1ncccc1-c1ccnc(N[C@H]2CC[C@H](N)CC2)n1 | 540 | 22 | – | 120
Cc1ccc2c(NS(=O)(=O)c3ccccc3Cl)cccc2c1Oc1ncccc1-c1ccnc(N[C@H]2CCCNC2)n1 | 2500 | 13 | – | 99
N[C@H]1CC[C@H](Nc2nccc(-c3cccnc3Oc3ccc(NS(=O)(=O)c4ccccc4Cl)c4ccccc34)n2)CC1 | 400 | 31 | – | 580
